Bioassay records: PubChem BioAssay, several laboratories
Most compounds without a hit are left out; they make up all but 1.6% or so of the library.
TNF death inh = inhibitors of TNF-alpha induced necroptosis in Jurkat FADD-/- cells; activation (protection from cell death), % at 10 µM; 0.068% of 220,000 active; AID 463075; Jurkat FADD-/- TNF necroptosis rescue, ATP luminescence, 24 h; 0 = TNF only, 100 = no-TNF cells;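 active means activation, meaning protection from cell death, of at least 50% relative to plate controls; inactive means activation below 50%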;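 further: necroptosis triggered by 40 ng/mL TNF-alpha added together with compound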
zVAD death inh = L929 zVAD cell death inhibition; L929 zVAD necroptosis rescue, ATP luminescence, 24 h; with zVAD 60 µM; viability rescue, % at 10 µM; 0.38% of 220,000 active;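 active means activation, scaled between plate controls, above about 75%, limit read from the data; inactive means activation under that limit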
Wee1 stabilizer = human Wee1 degradation inhibition, primary screen; P30291; HeLa Luc-Wee1K328M stability, luciferase luminescence; 100% = proteasome inhibitor MG132 effect; 1.2% of 220,000 active; reporter increase, % at 5 µM;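 active means activation above the mean of all tested compounds plus 3 SD, set per screening run, cut at about 8.8% in these data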;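 further: cells exposed to compound for 20 h before luminescence read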
Target sequence (P30291 whole entry K328M): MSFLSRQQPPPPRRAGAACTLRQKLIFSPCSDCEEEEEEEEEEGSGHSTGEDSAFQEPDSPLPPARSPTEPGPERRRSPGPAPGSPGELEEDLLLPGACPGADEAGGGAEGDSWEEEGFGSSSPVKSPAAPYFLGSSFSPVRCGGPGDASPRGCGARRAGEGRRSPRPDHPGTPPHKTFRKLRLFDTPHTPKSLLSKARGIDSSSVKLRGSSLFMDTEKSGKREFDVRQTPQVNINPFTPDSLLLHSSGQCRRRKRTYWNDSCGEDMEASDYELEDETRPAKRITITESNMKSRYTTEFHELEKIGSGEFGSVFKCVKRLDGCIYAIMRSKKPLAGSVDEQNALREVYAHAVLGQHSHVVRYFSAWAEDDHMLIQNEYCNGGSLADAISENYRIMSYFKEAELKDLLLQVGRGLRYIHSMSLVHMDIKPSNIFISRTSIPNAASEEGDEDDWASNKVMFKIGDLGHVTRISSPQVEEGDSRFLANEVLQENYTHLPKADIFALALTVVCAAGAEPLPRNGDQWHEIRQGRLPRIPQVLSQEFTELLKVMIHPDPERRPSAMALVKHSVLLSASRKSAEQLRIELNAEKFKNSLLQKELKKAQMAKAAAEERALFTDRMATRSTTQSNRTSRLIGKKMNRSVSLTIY
MDM2 E3 inh = Mdm2 E3 ligase (human) inhibition. Q00987. cell-based MDM2 ubiquitination luciferase reporter, 2 h; 0 = plate control, 100 = twice control, blank-subtracted. 0.11% of 210,000 active. signal enhancement, % at 5 µM;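 active means signal enhancement of 30% or more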;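 further: luminescence tracks abundance of the self-degrading MDM2-luciferase fusion protein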
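Material: stable MDM2–luciferase fusion reporter cells / Quantity: 2000 cells/well / Dosing: single 5 µM compound dose, 0.2% final DMSO / Buffer or medium: DMEM / Schedule: 4 h cell settling then 2 h compound exposure, 37 °C / Detection: luminescence with SteadyLite reagent, 15 min at room temperature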
Pf gamet viab = inhibitors of late stage P. falciparum gametocyte viability. P. falciparum stage V gametocytes, ATP luminescence, 24 h. AID 743093. 0.065% of 150,000 active. inhibition, % at 10.9 µM;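 active means inhibition above the mean plus 3 SD of compounds within the control limits, set per campaign, cut at about 38% in these data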
Wee1 stab conf = confirmation of human Wee1 degradation inhibitors; shares compounds with Wee1 stabilizer; HeLa Luc-Wee1K328M degradation, luminescence; vehicle 0%, proteasome-blocked wells 100%; activation, % at 5 µM; 4% of 1,100 active; AID 1410; in the data active means activation above about 8.9%
Each line names hits and unclear results; the compound was inactive in the other large screens (follow-up assays come after a bar, where shown).

COc1ccc2cc(CN(CC3COCCO3)S(=O)(=O)c3ccccc3)c(=O)[nH]c2c1 (centres undefined)	none
Cc1ccc(S(=O)(=O)Nc2cccc3ncccc23)cc1	none
O=C(Nc1ccc(F)cc1)C(Cc1ccccc1)n1cccc1 (centres undefined)	Wee1 stabilizer 12 | Wee1 stab conf inactive
Cc1ccc(NC(=S)N/N=C/c2cccn2Cc2ccccc2F)cc1	Wee1 stabilizer 19.2 (no result: MDM2 E3 inh) | Wee1 stab conf inactive
Cc1cc(C)n(CCN(C)Cc2nc(Cc3ccccc3F)no2)n1	Wee1 stabilizer 11 | Wee1 stab conf inactive
Cc1ccc(/C=N/NC(=O)c2ccc3c(c2)OCCO3)s1	Wee1 stabilizer 12 | Wee1 stab conf 11
NS(=O)(=O)c1ccc(NC(=O)CSc2nc3ccccc3[nH]2)cc1	Wee1 stabilizer 11 | Wee1 stab conf inactive
O=C(c1cc[n+]([O-])cc1)N1CCc2c([nH]c3ccccc23)C1c1ccccc1Cl (centres undefined)	none
O=c1cc(NCc2ccccc2)nc2ccccn12	Wee1 stabilizer 11.7 (no result: Pf gamet viab) | Wee1 stab conf inactive
COc1ccccc1-c1cc(C(F)(F)F)c(C#N)c(=O)[nH]1	none
CC(=O)Nc1ccc(NC(=O)/C=C/c2ccc3c(c2)OCO3)cc1	none
CN(C)C(=S)NC(=O)C12CC3(C)CC(C)(CC(C)(C3)C1)C2	Wee1 stabilizer 11 | Wee1 stab conf inactive
CCOC(=O)C1CCN(CC(=O)c2c(C)[nH]c3ccccc23)CC1	none (no result: Pf gamet viab)
CC(=O)Nc1ccc(C(O)(C(F)(F)F)C(F)(F)F)cc1	Wee1 stabilizer 12 | Wee1 stab conf inactive
COCCn1nnnc1C(c1cccc(OC)c1OC)N1CCN(C2CCCCC2)CC1 (centres undefined)	none
COc1ccc(-c2oc(NC(=O)c3ccc(C)cc3)c(C#N)c2-c2ccc(OC)cc2)cc1	none (no result: MDM2 E3 inh)
CSc1ccccc1C(=O)NC1CCCCCC1	Wee1 stabilizer 14.2 (no result: Pf gamet viab) | Wee1 stab conf inactive
O=C(CSc1nc2nn(-c3ccccc3)c(=O)c-2c2n1CCCCC2)NCCCc1ccccc1	Wee1 stabilizer 18 | Wee1 stab conf inactive
COc1ccc([N+](=O)[O-])cc1NC(=O)CCN1CCN(CCO)CC1	Wee1 stabilizer 19 (no result: Pf gamet viab) | Wee1 stab conf inactive
Cc1ccc(N(CC(=O)N/N=C/c2cc(C)n(-c3ccccc3C)c2C)S(C)(=O)=O)cc1	Wee1 stabilizer 11.5 (no result: Pf gamet viab) | Wee1 stab conf inactive
CCCCCCCCCn1c2c(c(=N)c3c1CCC3)CCCC2	Wee1 stabilizer 11 (no result: Pf gamet viab) | Wee1 stab conf inactive
COc1ccccc1NS(=O)(=O)c1ccc(OC)c([N+](=O)[O-])c1	none
Cc1ccc2c(c1)nnn2C1CCN(CC(=O)N2c3ccccc3CC2C)CC1 (centres undefined)	none (no result: Pf gamet viab)
O=C(CN1CCOCC1)N/N=C/C=C/c1ccccc1	Wee1 stabilizer 23 | Wee1 stab conf inactive
O=S(=O)(c1ccc(S(=O)(=O)N(Cc2ccco2)Cc2ccccc2Cl)cc1)N1CCCC1	Wee1 stabilizer 26.9 (no result: Pf gamet viab) | Wee1 stab conf inactive
O=C(CSc1ccc(F)cc1)NC1CCCCC1	Wee1 stabilizer 12 | Wee1 stab conf inactive
CC(NC(=O)COC(=O)C1CSC2(C)CCC(=O)N12)C12CC3CC(CC(C3)C1)C2 (centres undefined)	Wee1 stabilizer 12 | Wee1 stab conf inactive
CN1N=C(C(=O)N2CCc3c([nH]c4ccccc34)C2c2ccccc2Cl)CCC1=O (centres undefined)	Wee1 stabilizer 12 | Wee1 stab conf inactive
CCOC(=O)N1CCN(C(=O)c2ccc(N(Cc3ccc(C)cc3)S(C)(=O)=O)cc2)CC1	none
Cc1[nH][nH]c(=O)c1C(c1ccc([N+](=O)[O-])cc1)c1c(C)[nH][nH]c1=O	Wee1 stabilizer 10.9 | Wee1 stab conf inactive
Cc1c(O)ccc2c(O)c(NC(=O)c3ccc4c(c3)CCC(C)(C)O4)c(=O)oc12	Wee1 stabilizer 12 (no result: Pf gamet viab) | Wee1 stab conf inactive
Clc1ccc(Cn2ncc3c(N4CCCC4)ncnc32)cc1	Wee1 stabilizer 16 | Wee1 stab conf inactive
O=C(C[n+]1ccccc1)N/N=C/c1ccccc1F	none
CN(C)C(=S)N=Nc1[nH]c2ccccc2c1O	Wee1 stabilizer 11 | Wee1 stab conf inactive
COc1ccc(Nc2nc(Cl)nc(Nc3ccc(OC)cc3)n2)cc1	Wee1 stabilizer 13 (no result: Pf gamet viab) | Wee1 stab conf inactive
CC1=C(C(=O)OCC2CCCO2)C(c2ccc(O)cc2)NC(=O)N1 (centres undefined)	none
CCCOC(c1ccccc1)(c1ccccc1)C(Oc1nc(C)cc(C)n1)C(=O)O (centres undefined)	none (no result: TNF death inh, zVAD death inh, Wee1 stabilizer, MDM2 E3 inh)
O=C(CSc1ncn(-c2ccccc2)n1)NCc1ccccc1	none
CC(C)(C)CC(C)(C)NC(=S)Nc1ccc2nc(-c3ccccn3)c(-c3ccccn3)nc2c1	none
C=CCn1c(SCC(=O)Nc2cc(NC(C)=O)ccc2OC)nnc1-c1ccccn1	Wee1 stabilizer 12 | Wee1 stab conf inactive
S=C(c1ccc(-c2ccc(Br)cc2)o1)N1CCCCC1	none
COc1ccc(NC(=O)CCN2C(=O)C3C4CCC(C4)C3C2=O)cc1 (centres undefined)	Wee1 stabilizer 12 | Wee1 stab conf inactive
CC1=NN(c2ccccc2)C(=O)/C1=C\c1cn(-c2ccccc2)nc1C	none
CCN(CC)S(=O)(=O)c1ccc(N2C(=O)Nc3ccccc3N2O)cc1	none (no result: Pf gamet viab)
CC(=O)Nc1ccc(NC(=O)CSc2ccccn2)cc1	none
CCOc1nc(-c2ccccc2Cl)nc2ccccc12	none
Cc1ccc(-c2nc(=S)c3c(n2Cc2ccco2)CC(C)(C)OC3)cc1	Wee1 stabilizer 13 (no result: Pf gamet viab) | Wee1 stab conf inactive
CCOC(=O)CC(NC(=O)c1ccc(C)cc1)c1ccc(C)cc1 (centres undefined)	Wee1 stabilizer 14 (no result: Pf gamet viab) | Wee1 stab conf inactive
Cc1ccc(NC2=CC(=O)CC(c3ccc(Cl)cc3)C2)cc1 (centres undefined)	Wee1 stabilizer 14.8 (no result: Pf gamet viab) | Wee1 stab conf inactive
CCOc1ccc(/C=N/NC(=O)Cc2cccs2)cc1	Wee1 stabilizer 13.6 | Wee1 stab conf inactive
O=C(O)COc1ccccc1/C=N/NC(=O)CN1CCN(Cc2ccc(Cl)cc2)CC1	Wee1 stabilizer 25 | Wee1 stab conf inactive
CCOC(=O)CSc1nnc(CNC(=O)c2ccccc2OC)n1-c1ccc(OC)cc1	Wee1 stabilizer 12.0 (no result: Pf gamet viab) | Wee1 stab conf inactive
Cc1ccc(-n2c(=O)c(C#N)cc3c(=O)n4ccccc4nc32)cc1	none
NC(=O)COC(=O)c1ccc(-c2ccccc2)cc1	none
Nc1cccc(C2=Nc3cccc4cccc(c34)N2)c1	Wee1 stabilizer 11.8 | Wee1 stab conf inactive
C=CCn1c(SCC(=O)O)nnc1-c1ccc(C(C)(C)C)cc1	none
Cc1ccc(NS(=O)(=O)c2ccc(NS(=O)(=O)c3cccs3)cc2)cc1	Wee1 stabilizer 10.9 (no result: Pf gamet viab) | Wee1 stab conf inactive
CCc1nnc(NC(=O)CCc2c[nH]c3ccccc23)s1	Wee1 stabilizer 15 | Wee1 stab conf inactive
Clc1ccc(Cn2ncc3c(N4CCCCC4)ncnc32)cc1	none
COC(=O)C1=C(Nc2ccccc2NC(=O)c2ccccc2C(=O)O)CSC1	none
O=C(Nc1ccc(F)c(Cl)c1)Nc1ccc(Cl)cn1	none
